Screening data: PubChem, several laboratories
GPR7 antag: GPR7 receptor antagonists, primary screen, cell-based, fluorescence, single concentration | Neuropeptides B/W receptor type 1 (Homo sapiens), P48145 | GPR7-expressing cells, fluorescence antagonist assay | inhibition, % at 4.4 µM | AID 1861, 2009 | hit rate 1.1% among 290,000; in the data active = inhibition above about 16%, passing the limit was not always enough;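 also: cells stimulated with the agonist NPW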
Target sequence (P48145 whole entry, looked up): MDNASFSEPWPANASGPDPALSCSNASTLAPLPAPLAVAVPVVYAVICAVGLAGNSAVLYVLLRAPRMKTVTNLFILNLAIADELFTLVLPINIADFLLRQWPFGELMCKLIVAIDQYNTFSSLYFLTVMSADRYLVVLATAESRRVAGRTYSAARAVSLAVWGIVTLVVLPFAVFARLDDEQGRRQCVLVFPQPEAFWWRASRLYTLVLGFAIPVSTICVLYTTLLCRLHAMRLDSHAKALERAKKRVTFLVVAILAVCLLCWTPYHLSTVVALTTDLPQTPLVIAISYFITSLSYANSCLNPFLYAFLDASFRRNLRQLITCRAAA
HSF1 activator: HSF-1 activators, primary screen, NIH3T3-HGL cells, MG132 stress, luminescence, single point; AID 504408, 2011; hit rate 1.7% among 300,000; activation, % at 9 µM; NIH3T3-HGL HSF-1 luciferase reporter, 8 h; 100% = twice DMSO control signal;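 active = mean replicate activation of at least 50% with a set share of replicates each reaching 50%; inconclusive = only one of those two conditions met; inactive = mean below 50% and too few replicates reaching it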
T cruzi inh: inhibitors of intracellular T. cruzi growth, primary screen, luminescence, NIH3T3 host cells; T. cruzi beta-gal in NIH3T3, 90 h; inhibition, % (test concentration not listed); hit rate 1.4% among 300,000;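 active = mean inhibition across valid replicates above about 55%, limit read from the data; inconclusive = mean below that limit but half or more replicates reach it; inactive = mean below it, under half of replicates reach it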;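 also: signal also drops with host cell toxicity which is not excluded here; higher percent means less beta-gal luminescence so fewer parasites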
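Test system: β-gal T. cruzi (Tulahuen C4) inside NIH/3T3 cells / Quantity: 5,000 cells/well / Measured by: luminescence from GalScreen with 0.05% NP40, read after 60 min / Medium: DMEM plus 2% FBS / Measure: parasite load inhibition, % / Reagent: Tulahuen C4 trypomastigotes, 5000/well / Schedule: co-culture of at least 90 h after 3 h attachment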
697 NFkB inh: inhibitors of PMA/ionomycin-induced NF-kB reporter, 697 cells, primary screen, B-cell NF-kB inhibitor project, cell-based, luminescence, uHTS; 697 B-cell NF-kB luciferase reporter, 16 h; inhibition, % at 4 µM; hit rate 0.33% among 330,000; AID 435022, 2010; in the data active = inhibition above about 35%
HSF1 inh: HSF1 inhibitors in luciferase reporter cells, primary screen, cell-based, NIH3T3, luminescence; NIH3T3-HGL HSE-luciferase, MG132-induced, luminescence 8 h; active compounds read low; hit rate 0.77% among 300,000; AID 2098, 2009; activity change, negative = inhibition, % at 7.5 µM (by protocol);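 active = more than half of replicate wells show activity change below -50%, luminescence cut by over half; inconclusive = some wells, but at most half, below -50%; inactive = no replicate well below -50%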;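 also: luciferase reports HSF-1 transcriptional activity via heat shock element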
Jurkat NFkB inh: inhibitors of induced NF-kB luciferase reporter, primary screen, TCR NF-kB activation inhibitor project, cell-based, luminescence, uHTS; Jurkat, PMA/ionomycin-induced NF-kB luciferase reporter; inhibition, % at 4 µM; hit rate 0.53% among 330,000; in the data active = inhibition above about 50%
Hits are given with their value; n = inactive; u = inconclusive; x = no result shown; ! = not confirmed by another sample. Compounds with a hit are over-represented: about 4.8% of the library has one in this group of screens.

SMILES	GPR7 antag	HSF1 activator	T cruzi inh	697 NFkB inh	HSF1 inh	Jurkat NFkB inh
N#CC1=C(N)NC(SCC(=O)Nc2ccccc2)=C(C#N)C12CCCCC2	n	71	n	n	n	n
C=C1N(C)c2cc([N+](=O)[O-])c(N)cc2C1(C)C	n	n	68	n	n	n
CN1CCc2c(sc3c2c(=O)n(-c2ccccc2)c2nnc(SCc4ccc(Cl)cc4)n32)C1	n	n	61	n	n	n
CC(=O)Nc1ccc(OCc2nnc(-c3ccc(Cl)cc3)o2)cc1	n	65.2	n	n	n	n
CCOc1ccccc1/C=C/C(=O)c1ccc(Cl)cc1	n	69	n	n	n	n
CCC(CO)n1c(SCc2cc([N+](=O)[O-])cc3c2OCOC3)nc2ccccc2c1=O (stereo not given)	n	56	n	n	n	n
COC(=O)CN1C(c2ccc(OC)cc2)=Nc2ccc(Cl)cc2C1c1ccccc1 (stereo not given)	n	n	n	n	n	n
COc1ccc(N(CC(=O)Nc2cccc(C)c2)S(=O)(=O)c2c(C)noc2C)cc1	n	n	n	n	-69.4	n
O=C(COc1ccccc1)NCC(=O)N/N=C/c1ccc(Br)cc1	n	n	n	n	n	n
CCN(CC)C(=O)CSc1nnc(SC(C)C(=O)NC2CC2)s1 (stereo not given)	x	x	x	n	x	n
O=C(OCc1csc(-c2ccccc2)n1)c1cccs1	n	91	n	n	n	n
Cc1cccc(Nc2nc(-c3ccncc3)cs2)c1	n	n	60.9	n	n	n
c1ccc(C(c2nnnn2C2CCCC2)N2CCN(c3nc4ccccc4s3)CC2)cc1 (stereo not given)	n	n	71	n	n	n
COc1ccc(/C=N/N=C2/SCC(=O)N2Cc2ccccc2)cc1	n	66	n	n	n	n
CCCC(NS(=O)(=O)c1ccc(-c2ccc(=O)[nH]n2)s1)c1cccs1 (stereo not given)	n	n	n	n	n	n
Cc1ccccc1Nc1nc(N)nc(COC(=O)c2ccccc2)n1	n	58	n	n	n	n
Cc1cc(N=Nc2ccc(Cl)cc2)cc(CN2CCCC2)c1O	n	n	n	n	-60.5	n
Cc1cccc(CS(=O)(=O)c2ncc(Cl)c(C(=O)NCc3ccc4c(c3)OCO4)n2)c1	n	317	n	n	n	n
COc1cccc(C(=O)O/N=C(\N)c2ccc([N+](=O)[O-])cc2)c1	n	59	n	n	n	n
COc1cc2c(cc1OC)C(c1ccccc1C)CC(=O)N2 (stereo not given)	n	n	n	n	n	n
CCOC(=O)c1ccc(NC(=S)N2CCCC(C(=O)N3CCCC3)C2)cc1 (stereo not given)	n	n	n	n	n	n
O=C(N/N=C/C=C\c1ccccc1[N+](=O)[O-])c1cc(-c2ccc3ccccc3c2)n[nH]1	n	64	n	x	n	x
Cc1ccc([N+](=O)[O-])c(C(=O)N/N=C/c2cccnc2)c1	n	n	n	n	n	n
O=C(NCc1cccnc1)c1cc(-c2ccccc2)on1	n	n	n	n	n	n
COc1ccc(-c2csc(NC(=O)c3ccc(OCC(=O)N4CCOCC4)c(OC)c3)n2)cc1OC	n	n	n	n	n	n
SMILES	GPR7 antag	HSF1 activator	T cruzi inh	697 NFkB inh	HSF1 inh	Jurkat NFkB inh
Cc1ccc(C)c(N(CC(=O)Nc2ccc(-c3nc4ccc(C)cc4s3)cc2)S(C)(=O)=O)c1	n	n	65	n	n	n
CC(NC(=O)COC(=O)CCC(=O)c1ccc(F)cc1)c1ccccc1 (stereo not given)	x	x	x	n	x	n
Cc1cccc(NC(=O)c2onc3c2CCCC3)c1C	n	65	n	n	n	n
Cc1noc(C)c1C(=O)OCC(=O)Nc1cccc(S(N)(=O)=O)c1	n	n	n	n	n	n
Cc1ccc(Nc2c(-c3ccccn3)nc3cccc(C)n23)cc1	n	n	59	n	n	n
O=C(NCc1nnc(SCc2ccc(F)cc2)n1-c1ccccc1)C12CC3CC(CC(C3)C1)C2	n	62	n	n	n	n
Cc1ccc(C2(C)NC(=O)N(CC(=O)NC3CCCCC3)C2=O)cc1 (stereo not given)	x	x	x	n	x	n
CC(C)c1ccc(NC2CCCN(C(=O)CCN3CCCC3=O)C2)cc1 (stereo not given)	n	n	n	n	n	n
CCC(NC(=O)c1cc(COc2cncc(Cl)c2)on1)c1ccncc1 (stereo not given)	n	n	n	n	n	n
Cc1cc(C)n(C(=O)c2cc(F)c(F)cc2C)n1	n	n	n	n	n	n
CCCCn1c(N)c(N(CC)C(=O)c2cccc(S(=O)(=O)N3CCN(C)CC3)c2)c(=O)[nH]c1=O	x	n	n	n	n	n
O=C1/C(=C\c2ccc(Br)o2)Cc2ccccc21	n	59	n	n	n	n
Cc1ccc(/C=N/NC(=O)c2nnn(-c3nonc3N)c2CNc2ccccc2)cc1	n	n	n	n	n	n
N#CC1(C#N)COC23CCCCC2C1(C#N)C(=N)O3 (stereo not given)	n	n	n	n	-70	n
O=C(Oc1ccc2c(c1)OCO2)c1cc2c(s1)CCC2	n	80.8	n	n	n	n
Cc1noc(C)c1CSCC(=O)Nc1nc2c(F)cc(F)cc2s1	x	x	x	n	x	n
O=C(NC1CCCCC1)C(c1ccco1)N(C(=O)c1csnn1)c1ccc(Cl)cc1 (stereo not given)	n	n	n	n	-88.9	n
CN1CCN(Cc2ccc(Sc3ccc(Cl)cc3)c([N+](=O)[O-])c2)CC1	n	n	66.2	n	n	n
C=CCNC(=O)N1C2=NC(C(=O)OC)=C(C(=O)OC)[C@@H]3N(Cc4ccccc4)c4ccccc4[C@]23C[C@H]1C(=O)OC	x	n	n	n	n	n
CSc1ccc(CN2CCCC(CNC(=O)c3ccc(F)cc3)C2)cc1 (stereo not given)	n	n	62.9	n	n	n
COc1ccccc1N/C(N)=N/c1nc(C(F)(F)F)cc(=O)[nH]1	n	n	n	n	n	n
O=c1cnc2ccccc2n1Cc1ccc(Br)cc1	n	n	n	n	n	n
COc1cccc(C(=O)CC(=O)C(=O)Nc2cc(OC)ccc2OC)c1	n	n	n	n	n	n
O=C(COc1ccccc1)Nc1nc(-c2cccnc2)cs1	x	x	x	n	x	n
O=c1[nH]c2ccccc2nc1/C=C/c1ccccc1	n	99	n	n	n	n
